This is an account of results in ChEMBL document CHEMBL3526129, “Species differences in tissue distribution and enzyme activities of arylacetamide deacetylase in human, rat, and mouse” (Drug Metab Dispos, 2012).

Each structure is given as a SMILES string.

In data set [1] the target is T1, Arylacetamide deacetylase (Homo sapiens, UniProt P22760).
T1 sequence (P22760 whole entry): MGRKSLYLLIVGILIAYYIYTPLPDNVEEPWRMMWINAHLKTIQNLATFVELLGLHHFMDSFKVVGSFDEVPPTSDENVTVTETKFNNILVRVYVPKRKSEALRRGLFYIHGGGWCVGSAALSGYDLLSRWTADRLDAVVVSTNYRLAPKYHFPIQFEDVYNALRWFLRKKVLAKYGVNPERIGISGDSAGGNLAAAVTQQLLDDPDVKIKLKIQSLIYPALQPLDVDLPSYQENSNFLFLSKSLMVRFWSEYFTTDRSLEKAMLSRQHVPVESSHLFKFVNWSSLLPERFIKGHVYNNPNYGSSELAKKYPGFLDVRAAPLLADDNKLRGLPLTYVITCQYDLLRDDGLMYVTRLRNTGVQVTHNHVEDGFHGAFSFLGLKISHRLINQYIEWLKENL
Nature of the data set: Inhibition of AADAC in human kidney microsome. In short, it runs like this:
(§1)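 Flutamide hydrolysis to FLU-1 by pooled human jejunum (n = 10) or single-donor human renal microsomes at 0.4 mg/ml in 100 mM potassium phosphate (pH 7.4). Flutamide was 0.005–0.75 mM (jejunum) or 0.025–0.75 mM (kidney). Kinetics were fitted to the substrate inhibition equation, combined with Michaelis-Menten for jejunum. Triplicate determinations.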

The target in data set [2] is T1, Arylacetamide deacetylase. Nature of the data set: Activity of AADAC in human jejunum microsome. The class given is ADME. Particulars: microsomes. In short, it runs like this:
(§2)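 Hydrolase activity of tissue microsomes in 0.2 ml mixtures of 100 mM potassium phosphate (pH 7.4). Microsomal protein: 0.4 mg/ml for flutamide (0.025–0.75 mM) and phenacetin (0.05–4 mM); 0.5 mg/ml for rifampicin (0.005–1 mM). Products measured were FLU-1, p-phenetidine and 25-deacetylrifampicin, within linear ranges. Three independent experiments.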

Data set [3] is described as follows: Intrinsic clearance in rat jejunum microsome at 0.005 to 0.75 mM. The class given is ADME. Particulars: jejunum microsomes.
A short description of data set [4]: Intrinsic clearance in mouse Liver microsome at 0.025 to 0.75 mM. It is filed as ADME. Particulars: liver microsomes, read-out: CLH. In short, it runs like this: (§3)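 Flutamide hydrolysis to FLU-1 in 100 mM potassium phosphate (pH 7.4) with 0.4 mg/ml microsomal protein. Flutamide was 0.025–0.75 mM, or 0.005–0.75 mM for human jejunum. Rodent microsomes were pooled from 3 male SD rats or 5 male C57BL/6J mice. CLint is Vmax/Km, or the initial slope when Km was high; for Hill fits, CLmax. Triplicate determinations.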

Data set [5] in a line: Intrinsic clearance in mouse jejunum microsome at 0.005 to 0.75 mM. It is filed as ADME. Particulars: jejunum microsomes.
Data set [6] in a line: Intrinsic clearance in rat Liver microsome at 0.025 to 0.75 mM. The class given is ADME. Particulars: liver microsomes, read-out: CLH. Put shortly: as §3
For orientation: Liver microsomes are vesicles of endoplasmic reticulum, rich in cytochrome P450 enzymes.

In data set [7] the target is T1, Arylacetamide deacetylase. As to the kind of experiment: Inhibition of AADAC in human jejunum microsome. In short, it runs like this:
as §1

Data set [8] is described as follows: Intrinsic clearance in human Liver microsome at 0.025 to 0.75 mM. It is filed as ADME. Particulars: liver microsomes, read-out: CLH. Put shortly:
as §3

Data set [9] deals with T1, Arylacetamide deacetylase. As to the kind of experiment: Activity of AADAC in human liver microsome. The class given is ADME. Particulars: microsomes. Put shortly:
as §2

A short description of data set [10]: Intrinsic clearance in human jejunum microsome at 0.005 to 0.75 mM. It is filed as ADME. Particulars: jejunum microsomes. Put shortly: as §3
Data set [11] is described as follows: Intrinsic clearance in human kidney microsome at 0.025 to 0.75 mM. Particulars: kidney microsomes. It is filed as ADME. In short, it runs like this: as §3
Data set [12] in a line: Intrinsic clearance in mouse kidney microsome at 0.025 to 0.75 mM. The class given is ADME. Particulars: kidney microsomes. In short, it runs like this:
as §3

The target of data set [13] is T1, Arylacetamide deacetylase. Nature of the data set: Activity of AADAC in human kidney microsome. The class given is ADME. Particulars: microsomes. In short, it runs like this:
as §2

Data set [14] can be described thus: Intrinsic clearance in rat kidney microsome at 0.025 to 0.75 mM. It is filed as ADME. Particulars: kidney microsomes. Put shortly: as §3
For data set [15], the target named is T2, Arylacetamide deacetylase (Mus musculus, UniProt Q99PG0).
T2 sequence (Q99PG0 whole entry): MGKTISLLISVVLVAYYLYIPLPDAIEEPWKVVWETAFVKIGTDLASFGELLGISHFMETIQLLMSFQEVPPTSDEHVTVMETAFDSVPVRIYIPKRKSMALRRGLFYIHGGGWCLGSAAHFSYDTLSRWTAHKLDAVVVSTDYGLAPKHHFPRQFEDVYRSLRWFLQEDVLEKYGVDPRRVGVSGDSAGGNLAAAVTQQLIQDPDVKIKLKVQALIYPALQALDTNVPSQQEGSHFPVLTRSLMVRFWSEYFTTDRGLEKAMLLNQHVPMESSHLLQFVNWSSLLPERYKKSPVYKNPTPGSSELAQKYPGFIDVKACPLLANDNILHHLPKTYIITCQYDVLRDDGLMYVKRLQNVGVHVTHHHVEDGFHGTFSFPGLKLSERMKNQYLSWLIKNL
Nature of the data set: Activity of AADAC in mouse lung microsome. The class given is ADME. Particulars: microsomes. Put shortly:
as §2

Data set [16] can be described thus: Intrinsic clearance in rat lung microsome at 0.025 to 0.75 mM. The class given is ADME. Particulars: lung microsomes. Put shortly: as §3

For the compound `CC(C)C(=O)Nc1ccc([N+](=O)[O-])c(C(F)(F)F)c1` [FLUTAMIDE], the values for the Ki in data set [1] and in data set [7] were 0.6 µM and 14 µM, respectively. Further, the S50 was found to be 0.2 mM in [2] and 2.1 mM in data set [13]. For the same compound, the microsomal CLint at up to 750 µM in data set [3] came out at 0.2 µL/min/mg; in [4], 1.2 µL/min/mg; in data set [5] it was 0.2 µL/min/mg; in data set [6], 1.4 µL/min/mg; in data set [8], 1.8 µL/min/mg; in [10], 12.9 µL/min/mg. The microsomal CLint at up to 750 µM came out at 1.2 µL/min/mg in data set [11], 0.6 µL/min/mg in data set [12], 0.2 µL/min/mg in [14] and 0.1 µL/min/mg in data set [16]. Besides, the results for the Vmax in data set [9] and in data set [15] were 1.9 nmol/min/mg and 0 nmol/min/mg, respectively.

For orientation: Ki means a dissociation constant, usually derived from enzyme kinetics or from competition with a known ligand. What is called Vmax is the top rate of the reaction or transport when substrate is in excess.
